Laboratory results from paper PMC7551138 (Alzheimer's & Dementia : Translational Research & Clinical …, 2020).

Key:
healthy elderly subjects [1] = test: Visual analogue scales; type: in vivo, human; details: 22 mg b.i.d. intranasal 7 days; vs placebo, mean (confidence interval)
In short: (§1)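 NeuroCart tests were repeated over time during the 7-day b.i.d. intranasal dosing: eye movements, N-back with 3 working-memory-load conditions, pharmaco-EEG, and 100-mm VAS (Bond and Lader mood/alertness/calmness; nausea). In the 22 mg cohort, EEG at 30 min and 3 h post-dose was dropped. Analysis was mixed-model ANOVA (treatment, time, treatment×time fixed; subject random; baseline covariate), giving LSM difference versus placebo with CI.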

healthy elderly subjects [2] = test: N‐back test; type: in vivo, human; details: vs placebo, mean (confidence interval)
In short: as §1

healthy elderly subjects [3] = test: Visual verbal learning test; type: in vivo, human; details: for VVLT Delayed word recall correct / VVLT Delayed word recognition RT correct / VVLT Delayed word recognition correct / VVLT Word recall correct 1 / VVLT Word recall correct 2 / VVLT Word recall correct 3: vs placebo, mean (confidence interval)
In short: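 Thirty words were shown repeatedly, with immediate recall after each presentation. After 30 min, delayed recall and recognition among distractor words were tested. This test was not repeated within a day. Analysis was mixed-model ANOVA (treatment, day, treatment×day fixed; subject random), giving LSM difference versus placebo with CI.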

healthy elderly subjects [4] = test: Pharmaco‐electroencephalography; type: in vivo, human; details: for EEG Delta Fz‐Cz closed (uV^2/Hz) / EEG Delta Fz‐Cz open (uV^2/Hz) / EEG Delta Pz‐O1 closed (uV^2/Hz) / EEG Delta Pz‐O1 open (uV^2/Hz) / EEG Delta Pz‐O2 closed (uV^2/Hz) / EEG Delta Pz‐O2 open (uV^2/Hz): vs placebo, mean (confidence interval)
In short: as §1

healthy elderly subjects [5] = test: PK‐PD analysis, nonlinear mixed‐effect modeling of adaptive tracking; type: in vivo, human
In short: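 Nonlinear mixed-effects PK-PD modelling used plasma and CSF data from this study plus earlier first-in-human data. Oral comparator data were dose-corrected. […] models linked plasma concentration of the active cleavage product to adaptive tracking, testing direct-effect, turnover and effect-compartment forms. Inter-individual and inter-occasion variability were assessed. Covariates were added stepwise at p<0.01, then removed by backward elimination at p<0.001. Emax and EC50 (mg/L) are given with 95% CI.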

[6] = intranasal 20.0 mg/kg; cited from earlier work
[7] = cited from earlier work
[8] = 5.5 mg b.i.d. intranasal 7 days

For `COc1ccc2c3c1O[C@H]1C[C@@H](OC(=O)c4ccccc4)C=C[C@@]31CCN(C)C2` [Gln‐1062], which “VAS Mood” value (healthy elderly subjects [1]) is on record?
The value was −0.68 (−3.66, 2.29) P = 0.6455 mm.

What about the “N‐back corr‐incorr/total 1” value (healthy elderly subjects [2]; [8]) of the same compound?
Its value is 0.026 (−0.026, 0.078) P = 0.3186.

What about the “N‐back corr‐incorr/total 2” value (healthy elderly subjects [2]; [8]) of the same compound?
The value was −0.002 (−0.068, 0.064) P = 0.9575.

And the “N‐back mean RT 2 back” value (healthy elderly subjects [2]; [8])?
Its value is −45.6 (−99.3, 8.2) P = 0.0944 msec.

And the “N‐back corr‐incorr/total 1” value (healthy elderly subjects [2]; 11 mg b.i.d. intranasal 7 days)?
Its value is 0.027 (−0.023, 0.076) P = 0.2811.

What about the “N‐back corr‐incorr/total 2” value (healthy elderly subjects [2]; 11 mg b.i.d. intranasal 7 days) of the same compound?
Its value is −0.016 (−0.081, 0.049) P = 0.6231.

What about the “N‐back mean RT 1 back” value (healthy elderly subjects [2]; 11 mg b.i.d. intranasal 7 days) of the same compound?
Its value is 6.1 (−39.6, 51.8) P = 0.7893 msec.

And the “N‐back corr‐incorr/total 1” value (healthy elderly subjects [2]; 22 mg b.i.d. intranasal 7 days)?
The value was 0.020 (−0.029, 0.069) P = 0.4242.

And the “N‐back corr‐incorr/total 2” value (healthy elderly subjects [2]; 22 mg b.i.d. intranasal 7 days)?
Its value is 0.036 (−0.028, 0.099) P = 0.2661.

And the “N‐back mean RT 1 back” value (healthy elderly subjects [2]; 22 mg b.i.d. intranasal 7 days)?
Its value is −24.4 (−67.1, 18.3) P = 0.2558 msec.

What about the “N‐back mean RT 2 back” value (healthy elderly subjects [2]; 22 mg b.i.d. intranasal 7 days) of the same compound?
Its value is −71.4 (−126.4,−16.3) P = 0.0123 msec.

And the “VVLT Delayed word recall correct” value (healthy elderly subjects [3]; [8])?
Its value is 0.36 (−2.02, 2.73) P = 0.7624.

What about the “VVLT Delayed word recognition RT correct” value (healthy elderly subjects [3]; [8]) of the same compound?
The value was −49.93 (−166.97, 67.10) P = 0.3944 msec.

What about the “VVLT Delayed word recognition correct” value (healthy elderly subjects [3]; [8]) of the same compound?
Its value is −2.60 (−6.60, 1.40) P = 0.1967.

And the “VVLT Word recall correct 1” value (healthy elderly subjects [3]; [8])?
The value was 0.36 (−1.31, 2.03) P = 0.6635.

What about the “VVLT Word recall correct 2” value (healthy elderly subjects [3]; [8]) of the same compound?
Its value is −0.45 (−2.44, 1.55) P = 0.6545.

What about the “VVLT Word recall correct 3” value (healthy elderly subjects [3]; [8]) of the same compound?
The value was −0.12 (−2.42, 2.17) P = 0.9136.

And the “VVLT Delayed word recall correct” value (healthy elderly subjects [3]; 11 mg b.i.d. intranasal 7 days)?
The value was −0.73 (−3.15, 1.70) P = 0.5486.

And the “VVLT Delayed word recognition RT correct” value (healthy elderly subjects [3]; 11 mg b.i.d. intranasal 7 days)?
Its value is −30.91 (−150.24, 88.41) P = 0.6041 msec.

What about the “VVLT Delayed word recognition correct” value (healthy elderly subjects [3]; 11 mg b.i.d. intranasal 7 days) of the same compound?
Its value is −2.19 (−6.24, 1.87) P = 0.2825.

And the “VVLT Word recall correct 1” value (healthy elderly subjects [3]; 11 mg b.i.d. intranasal 7 days)?
The value was 0.62 (−1.07, 2.32) P = 0.4608.

And the “VVLT Word recall correct 2” value (healthy elderly subjects [3]; 11 mg b.i.d. intranasal 7 days)?
The value was −0.63 (−2.65, 1.40) P = 0.5370.

What about the “VVLT Word recall correct 3” value (healthy elderly subjects [3]; 11 mg b.i.d. intranasal 7 days) of the same compound?
The value was −0.89 (−3.23, 1.44) P = 0.4444.

And the “VVLT Delayed word recall correct” value (healthy elderly subjects [3]; 22 mg b.i.d. intranasal 7 days)?
Its value is 0.48 (−1.89, 2.86) P = 0.6838.

What about the “VVLT Delayed word recognition RT correct” value (healthy elderly subjects [3]; 22 mg b.i.d. intranasal 7 days) of the same compound?
The value was −120.03 (−237.07,−3.00) P = 0.0447 msec.

And the “VVLT Delayed word recognition correct” value (healthy elderly subjects [3]; 22 mg b.i.d. intranasal 7 days)?
Its value is −0.43 (−4.43, 3.57) P = 0.8291.

What about the “VVLT Word recall correct 1” value (healthy elderly subjects [3]; 22 mg b.i.d. intranasal 7 days) of the same compound?
Its value is −0.12 (−1.79, 1.54) P = 0.8816.

And the “VVLT Word recall correct 2” value (healthy elderly subjects [3]; 22 mg b.i.d. intranasal 7 days)?
The value was −0.01 (−2.00, 1.99) P = 0.9959.

And the “VVLT Word recall correct 3” value (healthy elderly subjects [3]; 22 mg b.i.d. intranasal 7 days)?
Its value is 0.99 (−1.30, 3.29) P = 0.3883.

And the “effects on VVLT, eye movements and VAS mood, calmness, alertness and nausea” value (healthy elderly subjects [3]; compared with placebo)?
The value was “No significant and consistent effects”.

And the “EEG Delta Fz‐Cz closed (uV^2/Hz)” value (healthy elderly subjects [4]; [8])?
The value was −1.8% (−30.4%, 38.5%) P = 0.9140.

And the “EEG Delta Fz‐Cz open (uV^2/Hz)” value (healthy elderly subjects [4]; [8])?
The value was −13.6% (−35.0%, 14.8%) P = 0.3010.

What about the “EEG Delta Pz‐O1 closed (uV^2/Hz)” value (healthy elderly subjects [4]; [8]) of the same compound?
The value was −3.1% (−36.1%, 46.9%) P = 0.8765.

What about the “EEG Delta Pz‐O1 open (uV^2/Hz)” value (healthy elderly subjects [4]; [8]) of the same compound?
The value was −12.9% (−39.4%, 25.1%) P = 0.4391.

And the “EEG Delta Pz‐O2 closed (uV^2/Hz)” value (healthy elderly subjects [4]; [8])?
Its value is −13.4% (−39.2%, 23.5%) P = 0.4151.

What about the “EEG Delta Pz‐O2 open (uV^2/Hz)” value (healthy elderly subjects [4]; [8]) of the same compound?
The value was 3.1% (−23.8%, 39.4%) P = 0.8382.

What about the “EEG Delta Fz‐Cz closed (uV^2/Hz)” value (healthy elderly subjects [4]; 11 mg b.i.d. intranasal 7 days) of the same compound?
Its value is −14.8% (−37.6%, 16.4%) P = 0.3023.

What about the “EEG Delta Fz‐Cz open (uV^2/Hz)” value (healthy elderly subjects [4]; 11 mg b.i.d. intranasal 7 days) of the same compound?
The value was −2.5% (−25.2%, 27.0%) P = 0.8435.

What about the “EEG Delta Pz‐O1 closed (uV^2/Hz)” value (healthy elderly subjects [4]; 11 mg b.i.d. intranasal 7 days) of the same compound?
Its value is −12.4% (−41.5%, 31.2%) P = 0.5079.

What about the “EEG Delta Pz‐O1 open (uV^2/Hz)” value (healthy elderly subjects [4]; 11 mg b.i.d. intranasal 7 days) of the same compound?
The value was −5.4% (−33.6%, 34.6%) P = 0.7474.

And the “EEG Delta Pz‐O2 closed (uV^2/Hz)” value (healthy elderly subjects [4]; 11 mg b.i.d. intranasal 7 days)?
Its value is −0.4% (−28.5%, 38.7%) P = 0.9799.

And the “EEG Delta Pz‐O2 open (uV^2/Hz)” value (healthy elderly subjects [4]; 11 mg b.i.d. intranasal 7 days)?
Its value is 3.7% (−21.2%, 36.6%) P = 0.7851.

What about the “EEG delta power at the frontal and parietal locations” value (healthy elderly subjects [4]; 22 mg) of the same compound?
The value was “significantly decreased”.

And the “EEG Delta Fz‐Cz closed (uV^2/Hz)” value (healthy elderly subjects [4]; 22 mg b.i.d. intranasal 7 days)?
The value was −19.8% (−35.7%,−0.1%) P = 0.0495.

What about the “EEG Delta Fz‐Cz open (uV^2/Hz)” value (healthy elderly subjects [4]; 22 mg b.i.d. intranasal 7 days) of the same compound?
The value was −30.1% (−48.3%,−5.3%) P = 0.0235.

What about the “EEG Delta Pz‐O1 closed (uV^2/Hz)” value (healthy elderly subjects [4]; 22 mg b.i.d. intranasal 7 days) of the same compound?
The value was −27.4% (−46.1%,−2.1%) P = 0.0369.

What about the “EEG Delta Pz‐O1 open (uV^2/Hz)” value (healthy elderly subjects [4]; 22 mg b.i.d. intranasal 7 days) of the same compound?
The value was −29.1% (−45.3%,−8.0%) P = 0.0126.

And the “EEG Delta Pz‐O2 closed (uV^2/Hz)” value (healthy elderly subjects [4]; 22 mg b.i.d. intranasal 7 days)?
Its value is −21.5% (−35.1%, −5.0%) P = 0.0154.

And the “EEG Delta Pz‐O2 open (uV^2/Hz)” value (healthy elderly subjects [4]; 22 mg b.i.d. intranasal 7 days)?
Its value is −16.5% (−33.4%, 4.8%) P = 0.1128.

And the “maximum increase (Emax) of adaptive tracking” value (healthy elderly subjects [5]; direct effect model on galantamine plasma concentration, 95% CI 1.15–5.90)?
Its value is 1.91.

What about the “concentration resulting in half of the maximum (EC50), adaptive tracking” value (healthy elderly subjects [5]; galantamine plasma concentration, direct effect model, by drug dosed) of the same compound?
Its value is 0.0231 µg/mL.

What about the “blood‐to‐brain ratio” value [6] of the same compound?
Its value is 10.2 mg/kg.

What about the “tolerability compared with 16 mg oral galantamine and other ChEIs” value ([7]; 22 mg) of the same compound?
The value was “better tolerated”.

And the “sustained attention (adaptive tracking) and verbal memory (VVLT)” value ([7]; 5.5, 11, 22, 33 and 44 mg)?
Its value is “dose‐dependent improvements”.
